Assay results taken from ChEMBL document CHEMBL3120060, “Synthesis, in vitro anticancer evaluation and in silico studies of novel imidazo[2,1-b]thiazole derivatives bearing pyrazole moieties” (2014).

Legend:
Assay type in all cases: functional
[1] = test system: HOP-92; assay: Cytotoxicity against human HOP92 cells assessed as cell growth at 10 uM after 48 hrs by SRB assay; conditions: HOP-92, 48 h, read-out: Activity
Summary of the method: (§1)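 NCI-60 single-dose screen. Cell lines grown in RPMI 1640 with 5% FBS and 2 mM L-glutamine, plated at 5000–40,000 cells/well according to doubling time, then preincubated 24 h at 37 °C in 5% CO2. Compounds dissolved in DMSO, tested at 10^-5 M for 48 h. Adherent cells fixed with cold TCA (10% final) and stained with 0.4% SRB in 1% acetic acid. Growth expressed as percent of untreated control.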

[2] = test system: HCT-15; assay: Cytotoxicity against human HCT15 cells assessed as cell growth at 10 uM after 48 hrs by SRB assay; conditions: HCT-15, 48 h, read-out: Activity; summary of the method: as §1
[3] = test system: UACC-62; assay: Cytotoxicity against human UACC62 cells assessed as cell growth at 10 uM after 48 hrs by SRB assay; conditions: UACC-62, 48 h, read-out: Activity
Summary of the method: (§2)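 NCI-60 single-dose screen at 10^-5 M. Adherent lines are grown in RPMI 1640 with 5% FBS and 2 mM L-glutamine, seeded at 5000–40,000 cells/well by doubling time, and preincubated 24 h at 37 °C in 5% CO2. Drug is added from DMSO stock diluted in medium, then 48 h. Cells are fixed in cold TCA (final 10%) for 60 min and stained with 0.4% SRB in 1% acetic acid. Growth is expressed as % of untreated control using time-zero plates.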

[4] = test system: SN12C; assay: Cytotoxicity against human SN12C cells assessed as cell growth at 10 uM after 48 hrs by SRB assay; conditions: read-out: Activity; summary of the method: as §1
[5] = test system: SF-295; assay: Cytotoxicity against human SF295 cells assessed as cell growth at 10 uM after 48 hrs by SRB assay; conditions: SF-295, 48 h, read-out: Activity; summary of the method: as §1
[6] = test system: OVCAR-3; assay: Cytotoxicity against human OVCAR3 cells assessed as cell growth at 10 uM after 48 hrs by SRB assay; conditions: OVCAR-3, 48 h, read-out: Activity; summary of the method: as §1
[7] = Cytotoxicity against human Hs578T cells assessed as cell growth at 10 uM after 48 hrs by SRB assay; conditions: Hs-578T, read-out: Activity; summary of the method: as §1
[8] = test system: M14; assay: Cytotoxicity against human M14 cells assessed as cell growth at 10 uM after 48 hrs by SRB assay; conditions: M14, 48 h, read-out: Activity; summary of the method: as §1
[9] = Cytotoxicity against human OVCAR5 cells assessed as cell growth at 10 uM after 48 hrs by SRB assay; conditions: OVCAR-5, 48 h, read-out: Activity; summary of the method: as §1
[10] = test system: SK-MEL-5; assay: Cytotoxicity against human SK-MEL-5 cells assessed as cell growth at 10 uM after 48 hrs by SRB assay; conditions: SK-MEL-5, 48 h, read-out: Activity; summary of the method: as §1
[11] = test system: HOP-62; assay: Cytotoxicity against human HOP62 cells assessed as cell growth at 10 uM after 48 hrs by SRB assay; conditions: HOP-62, 48 h, read-out: Activity; summary of the method: as §1
[12] = test system: 786-0; assay: Cytotoxicity against human 786-0 cells assessed as cell growth at 10 uM after 48 hrs by SRB assay; conditions: 786-0, 48 h, read-out: Activity; summary of the method: as §1
[13] = test system: SK-MEL-28; assay: Cytotoxicity against human SK-MEL-28 cells assessed as cell growth at 10 uM after 48 hrs by SRB assay; conditions: SK-MEL-28, 48 h, read-out: Activity; summary of the method: as §1
[14] = test system: SNB-75; assay: Cytotoxicity against human SNB75 cells assessed as cell growth at 10 uM after 48 hrs by SRB assay; conditions: SNB-75, 48 h, read-out: Activity; summary of the method: as §1
[15] = test system: CCRF-CEM; assay: Cytotoxicity against human CCRF-CEM cells assessed as cell growth at 10 uM after 48 hrs by SRB assay; conditions: read-out: Activity; summary of the method: as §1
[16] = test system: T47D; assay: Cytotoxicity against human T47D cells assessed as cell growth at 10 uM after 48 hrs by SRB assay; conditions: read-out: Activity; summary of the method: as §2
[17] = test system: DU-145; assay: Cytotoxicity against human DU145 cells assessed as cell growth at 10 uM after 48 hrs by SRB assay; conditions: DU-145, 48 h, read-out: Activity; summary of the method: as §1
[18] = test system: Malme-3M; assay: Cytotoxicity against human MALME-3M cells assessed as cell growth at 10 uM after 48 hrs by SRB assay; conditions: read-out: Activity; summary of the method: as §1
[19] = test system: HCT-116; assay: Cytotoxicity against human HCT116 cells assessed as cell growth at 10 uM after 48 hrs by SRB assay; conditions: HCT-116, 48 h, read-out: Activity; summary of the method: as §1
[20] = test system: MDA-MB-468; assay: Cytotoxicity against human MDA-MB-468 cells assessed as cell growth at 10 uM after 48 hrs by SRB assay; conditions: MDA-MB-468, 48 h, read-out: Activity; summary of the method: as §1
[21] = test system: NCI-H522; assay: Cytotoxicity against human NCI-H522 cells assessed as cell growth at 10 uM after 48 hrs by SRB assay; conditions: NCI-H522, 48 h, read-out: Activity; summary of the method: as §1
[22] = test system: NCI-H460; assay: Cytotoxicity against human NCI-H460 cells assessed as cell growth at 10 uM after 48 hrs by SRB assay; conditions: NCI-H460, 48 h, read-out: Activity; summary of the method: as §1
[23] = test system: RXF 393; assay: Cytotoxicity against human RXF393 cells assessed as cell growth at 10 uM after 48 hrs by SRB assay; conditions: RXF 393, 48 h, read-out: Activity; summary of the method: as §1
[24] = test system: RPMI-8226; assay: Cytotoxicity against human RPMI8226 cells assessed as cell growth at 10 uM after 48 hrs by SRB assay; conditions: RPMI-8226, 48 h, read-out: Activity; summary of the method: as §1
[25] = test system: SK-OV-3; assay: Cytotoxicity against human SKOV3 cells assessed as cell growth at 10 uM after 48 hrs by SRB assay; conditions: SK-OV-3, 48 h, read-out: Activity; summary of the method: as §1
[26] = test system: U-251; assay: Cytotoxicity against human U251 cells assessed as cell growth at 10 uM after 48 hrs by SRB assay; conditions: U-251, 48 h, read-out: Activity; summary of the method: as §2
[27] = test system: HL-60(TB); assay: Cytotoxicity against human HL-60(TB) cells assessed as cell growth at 10 uM after 48 hrs by SRB assay; conditions: HL-60, 48 h, read-out: Activity
Summary of the method: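 NCI-60 single-dose screen: cells grown in RPMI 1640 with 5% FBS and 2 mM L-glutamine, plated at 5000–40,000 cells/well, preincubated 24 h at 37 °C, 5% CO2. Compound dissolved in DMSO, tested at 10^-5 M for 48 h. Cells TCA-fixed, sulforhodamine B stained. Growth expressed as percent of untreated control, referenced to time-zero plates.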

[28] = test system: TK-10; assay: Cytotoxicity against human TK10 cells assessed as cell growth at 10 uM after 48 hrs by SRB assay; conditions: TK-10, 48 h, read-out: Activity; summary of the method: as §2

SMILES | growth at 10 µM [1] | growth at 10 µM [2] | growth at 10 µM [3] | growth at 10 µM [4] | growth at 10 µM [5] | growth at 10 µM [6] | growth at 10 µM [7] | growth at 10 µM [8] | growth at 10 µM [9] | growth at 10 µM [10] | growth at 10 µM [11] | growth at 10 µM [12] | growth at 10 µM [13] | growth at 10 µM [14] | growth at 10 µM [15] | growth at 10 µM [16] | growth at 10 µM [17] | growth at 10 µM [18] | growth at 10 µM [19] | growth at 10 µM [20] | further results
Cc1ccc(-c2csc3nc(-n4nc(C)cc4C)cn23)cc1 | 78% | 101% | 90.5% | 98.1% | 88.5% | 115% | 97% | 104% | 113% | 98.9% | 104% | 105% | 94.8% | 85.9% | 96% | 98.2% | 116% | 114% | 97% | 112% | growth at 10 µM [21]: 91.8%; growth at 10 µM [22]: 102%; growth at 10 µM [23]: 105%; growth at 10 µM [24]: 90.3%; growth at 10 µM [25]: 101%; growth at 10 µM [26]: 95%; growth at 10 µM [27]: 106%; growth at 10 µM [28]: 141%
Cc1ccc(-c2csc3nc(N4NC(=O)CC4=O)cn23)cc1 | 75.1% | 100% | 91.8% | 104% | 91.2% | 113% | 107% | 105% | 108% | 95.9% | 105% | 103% | 102% | 73.3% | 95.6% | 85.7% | 118% | 118% | 108% | 106% | growth at 10 µM [21]: 95.9%; growth at 10 µM [22]: 111%; growth at 10 µM [23]: 101%; growth at 10 µM [24]: 98.1%; growth at 10 µM [25]: 101%; growth at 10 µM [26]: 98.1%; growth at 10 µM [27]: 107%; growth at 10 µM [28]: 139%
CC1=NN(c2cn3c(-c4ccccc4)csc3n2)C(=O)C1 | 66.5% | 96.7% | 91.1% | 96% | 69.4% | 99.8% | 106% | 100% | 96.7% | 102% | 95.3% | 96.6% | 102% | 59.4% | 95.9% | 89.4% | 106% | 107% | 96.5% | 114% | growth at 10 µM [21]: 89.2%; growth at 10 µM [22]: 107%; growth at 10 µM [23]: 109%; growth at 10 µM [24]: 94.2%; growth at 10 µM [25]: 88.9%; growth at 10 µM [26]: 90.7%; growth at 10 µM [27]: 89.2%; growth at 10 µM [28]: 125%
Cc1cc(C)n(-c2cn3c(-c4ccc(Cl)cc4)csc3n2)n1 | 74.7% | 95.5% | 86.9% | 89% | 82.5% | 107% | 94.3% | 101% | 109% | 85.5% | 97.1% | 102% | 97.9% | 69.2% | 87.8% | 80.7% | 113% | 93.1% | 89.8% | 88.5% | growth at 10 µM [21]: 75.3%; growth at 10 µM [22]: 101%; growth at 10 µM [23]: 93.5%; growth at 10 µM [24]: 68.2%; growth at 10 µM [25]: 93.4%; growth at 10 µM [26]: 87.8%; growth at 10 µM [27]: 90.2%; growth at 10 µM [28]: 128%
